Source: ChEMBL document CHEMBL1150072, “Two new bioactive monotetrahydrofuran Annonaceous acetogenins from the bark of Xylopia aromatica” (J Nat Prod, 1994)
In brackets after ≈: the same amount, converted by molar mass.

Legend:
A549 = assay: Cytotoxicity against human A549 cells after 7 days by MTT assay; format: functional; conditions: A549, 168 h, read-out: ED50 (the source's name)
In short: (§1)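 Seven-day MTT assay of each compound against the human solid tumour lines A-549 (lung carcinoma), MCF-7 (breast carcinoma) and HT-29 (colon adenocarcinoma), run at a cell culture core laboratory. Adriamycin served as the positive control. Values from separate runs of the cell culture assay were reported apart.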

HT-29 = assay: Cytotoxicity against human HT-29 cells after 7 days by MTT assay; format: functional; conditions: HT-29, 168 h, read-out: ED50 (the source's name); in short: as §1
[1] = Toxicity in brine shrimp; format: organism-based; conditions: artemia, in vivo
MCF7 = assay: Cytotoxicity against human MCF7 cells after 7 days by MTT assay; format: functional; conditions: MCF7, 168 h, read-out: ED50 (the source's name); in short: as §1

**Q.** Which EC50 (A549) does the source give for `COc1cccc2c1C(=O)c1c(O)c3c(c(O)c1C2=O)C[C@@](O)(C(=O)CO)C[C@@H]3O[C@H]1C[C@H](N)[C@H](O)[C@H](C)O1` [DOXORUBICIN] here?
**A.** Its EC50 is 1.1 ng/mL (≈ 0.00202 µM).

**Q.** And the EC50 (HT-29)?
**A.** The EC50 was 2.7 ng/mL (≈ 0.00497 µM).

**Q.** Which results are given for `CCCCCCCCCC/C=C\CC[C@@H](O)[C@H]1CC[C@H]([C@H](O)CCCCC(O)CCCCC[C@@H](O)CC2=C[C@H](C)OC2=O)O1` (stereo not given in full) [XYLOMATENIN]?
**A.** LC50 [1]: 770 ng/mL (≈ 1.24 µM); EC50 (A549): < 1 ng/mL; EC50 (MCF7): 631 ng/mL (≈ 1.01 µM); EC50 (HT-29): < 1 ng/mL

**Q.** Which LC50 [1] does the source give for `CCCCCCCCCC/C=C\CC[C@@H](O)[C@H]1CC[C@H]([C@H](O)CCCCCCC(O)CCC[C@@H](O)CC2=C[C@H](C)OC2=O)O1` (stereo not given in full) [XYLOPIEN] here?
**A.** Its LC50 is 871 ng/mL (≈ 1.4 µM).

**Q.** What about the EC50 (A549) of the same compound?
**A.** Its EC50 is 3.64 ng/mL (≈ 0.00584 µM).

**Q.** And the EC50 (MCF7)?
**A.** Its EC50 is 7.11 ng/mL (≈ 0.0114 µM).

**Q.** What about the EC50 (HT-29) of the same compound?
**A.** Its EC50 is 7.26 ng/mL (≈ 0.0117 µM).
